The record followed here is ChEMBL document CHEMBL3297693, “Novel 3-arylfuran-2(5H)-one-fluoroquinolone hybrid: design, synthesis and evaluation as antibacterial agent” (Bioorg Med Chem, 2014).

Assay [1] is described as follows: Inhibition of Staphylococcus aureus TyrRS expressed in Escherichia coli assessed as tRNA aminoacylation pre-incubated for 10 mins using Escherichia coli MRE600 tRNA and L-[ring-3,5-3H]tyrosine by liquid scintillation counting. Summed up:
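S. aureus TyrRS overexpressed in E. coli and purified to about 98% (SDS–PAGE). Enzyme (0.2 nM) preincubated with inhibitor range 10 min at room temperature, then prewarmed mix added at 37 °C. Aliquots quenched in cold 7% TCA, filtered, scintillation counted. Kept linear, under 50% tRNA acylation.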

In another assay the test system is Bacillus subtilis. The experiment in a line: Antimicrobial activity against tetracycline-resistant Bacillus subtilis ATCC 6633 after 8 to 10 hrs by MTT proliferation assay. In kind it is functional. Summed up: (§1)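 Broth microdilution in LB medium in 96-well plates, inoculum about 10⁵ cfu/mL, serially diluted compounds, sterile medium as blank control. MTT (3 mg/mL in PBS) added, then 4–5 h at room temperature. Dye extracted with SDS lysis buffer (10% SDS, 5% isopropanol, pH about 3.5) for 8–10 h at room temperature. Absorbance read at 570 nm, control OD 1.0–2.0. MIC₅₀ reported.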
Background: Tetrazolium dyes change colour on reduction, which living cells bring about.

The subject of a further assay is Escherichia coli. Briefly: Antimicrobial activity against multiple drug-resistant Escherichia coli ATCC 35218 after 8 to 10 hrs by MTT proliferation assay. In kind it is functional. Summed up: as §1
The next assay concerns Staphylococcus aureus. Briefly: Antimicrobial activity against […] Staphylococcus aureus ATCC 25923 after 8 to 10 hrs by MTT proliferation assay. The assay is classed as functional. The method, boiled down:
as §1

Another assay deals with DNA gyrase (Escherichia coli, UniProt P0AES4+P0AES6). Briefly: Inhibition of Escherichia coli DNA gyrase assessed as reduction in enzyme-mediated DNA supercoiling using relaxed pBR322 substrate incubated for 60 mins by electrophoresis method. In kind it is protein-complex assay.

Converted amounts (≈) assume the structure as drawn. Bounds are passed on as bounds.

As to `O=C1OCC(OCCN2CCOCC2)=C1c1ccc(O)cc1`, in assay [1], the IC50 came out at 100 nM.
In the case of `CCn1cc(C(=O)O)c(=O)c2cc(F)c(N3CCN(CCOC4=C(c5ccccc5)C(=O)OC4)CC3)cc21`, the MIC50 in the assay with Bacillus subtilis is 16.6 µg/mL (≈ 31.8 µM); in the assay with Escherichia coli, greater than 25 µg/mL; in the assay on Staphylococcus aureus, 18.9 µg/mL (≈ 36.2 µM).
The like results for `CCn1cc(C(=O)O)c(=O)c2cc(F)c(N3CCN(CCOC4=C(c5ccccc5)C(=O)OC4)CC3)nc21` were, in that order, 12.6 µg/mL (≈ 24.1 µM), 5.6 µg/mL (≈ 10.7 µM) and 6.8 µg/mL (≈ 13 µM).
The matching figures for `O=C1OCC(OCCN2CCN(c3cc4c(cc3F)c(=O)c(C(=O)O)cn4-c3ccc(F)cc3)CC2)=C1c1ccccc1`: 0.6 µg/mL (≈ 1.02 µM), 1.2 µg/mL (≈ 2.04 µM) and 0.69 µg/mL (≈ 1.17 µM).
Consider `O=C1OCC(OCCN2CCN(c3cc4c(cc3F)c(=O)c(C(=O)O)cn4C3CC3)CC2)=C1c1ccccc1`, for which the figures for the MIC50 with Bacillus subtilis, with Escherichia coli and against Staphylococcus aureus were 0.23 µg/mL (≈ 0.431 µM), 1 µg/mL (≈ 1.87 µM) and 0.64 µg/mL (≈ 1.2 µM), respectively. For the same compound, the results for the IC50 (on DNA gyrase; in assay [1]) were 5770 nM and 7120 nM, respectively.
As to `CCn1cc(C(=O)O)c(=O)c2cc(F)c(N3CCN(CCOC4=C(c5ccccc5F)C(=O)OC4)CC3)cc21`, the MIC50 in the assay on Bacillus subtilis stood at 2.4 µg/mL (≈ 4.45 µM); against Escherichia coli it was 2.7 µg/mL (≈ 5 µM); in the assay on Staphylococcus aureus, 3.3 µg/mL (≈ 6.12 µM).
For `CCn1cc(C(=O)O)c(=O)c2cc(F)c(N3CCN(CCOC4=C(c5ccccc5F)C(=O)OC4)CC3)nc21`, the MIC50 stood at 1.6 µg/mL (≈ 2.96 µM) in the assay on Bacillus subtilis, 2.6 µg/mL (≈ 4.81 µM) with Escherichia coli and 2.6 µg/mL (≈ 4.81 µM) in the assay on Staphylococcus aureus.
Turning to `O=C1OCC(OCCN2CCN(c3cc4c(cc3F)c(=O)c(C(=O)O)cn4-c3ccc(F)cc3)CC2)=C1c1ccccc1F`, the MIC50 in the assay with Bacillus subtilis is 0.2 µg/mL (≈ 0.33 µM); with Escherichia coli, 0.67 µg/mL (≈ 1.11 µM); against Staphylococcus aureus, 0.21 µg/mL (≈ 0.347 µM). In addition, the IC50 on DNA gyrase came to 3690 nM; in assay [1] it was 2810 nM.
The matching figures for `O=C1OCC(OCCN2CCN(c3cc4c(cc3F)c(=O)c(C(=O)O)cn4C3CC3)CC2)=C1c1ccccc1F`: 0.09 µg/mL (≈ 0.163 µM), 0.11 µg/mL (≈ 0.199 µM), 0.19 µg/mL (≈ 0.344 µM), 1150 nM and 120 nM.
Regarding `O=C1OCC(OCCN2CCN(c3cc4c(cc3F)c(=O)c(C(=O)O)cn4C3CC3)CC2)=C1c1ccc(F)cc1`, the MIC50 against Bacillus subtilis turned out to be 0.16 µg/mL (≈ 0.29 µM); in the assay with Escherichia coli it was 0.37 µg/mL (≈ 0.671 µM); against Staphylococcus aureus, 0.24 µg/mL (≈ 0.435 µM). The results for the IC50 (on DNA gyrase; in assay [1]) were 2840 nM and 1290 nM, respectively.
Regarding `O=C1OCC(OCCN2CCN(c3cc4c(cc3F)c(=O)c(C(=O)O)cn4-c3ccc(F)cc3)CC2)=C1c1ccc(F)cc1`, the MIC50 with Bacillus subtilis came to 0.2 µg/mL (≈ 0.33 µM); in the assay on Escherichia coli it was 1.1 µg/mL (≈ 1.82 µM); with Staphylococcus aureus, 0.34 µg/mL (≈ 0.561 µM).
Consider `CCn1cc(C(=O)O)c(=O)c2cc(F)c(N3CCN(CCOC4=C(c5ccccc5Cl)C(=O)OC4)CC3)cc21`, for which the MIC50 against Bacillus subtilis came to 0.9 µg/mL (≈ 1.62 µM); in the assay with Escherichia coli, 2.5 µg/mL (≈ 4.5 µM); in the assay with Staphylococcus aureus it was 0.43 µg/mL (≈ 0.773 µM).
`O=C1OCC(OCCN2CCN(c3cc4c(cc3F)c(=O)c(C(=O)O)cn4-c3ccc(F)cc3)CC2)=C1c1ccccc1Cl`: the figures for the MIC50 against Bacillus subtilis, in the assay on Escherichia coli and against Staphylococcus aureus were 0.37 µg/mL (≈ 0.595 µM), 0.72 µg/mL (≈ 1.16 µM) and 0.25 µg/mL (≈ 0.402 µM), respectively. In addition, the figures for the IC50 (on DNA gyrase; in assay [1]) were 4050 nM and 6370 nM, respectively.
With `CCn1cc(C(=O)O)c(=O)c2cc(F)c(N3CCN(CCOC4=C(c5cccc(Cl)c5)C(=O)OC4)CC3)nc21`, the MIC50 in the assay with Bacillus subtilis came to 15.3 µg/mL (≈ 27.5 µM); against Escherichia coli, 2.9 µg/mL (≈ 5.21 µM); against Staphylococcus aureus it was 8.7 µg/mL (≈ 15.6 µM).
The like results for `O=C1OCC(OCCN2CCN(c3cc4c(cc3F)c(=O)c(C(=O)O)cn4-c3ccc(F)cc3)CC2)=C1c1cccc(Cl)c1` were, in that order, 0.75 µg/mL (≈ 1.21 µM), 0.89 µg/mL (≈ 1.43 µM) and 0.44 µg/mL (≈ 0.707 µM).
The like results for `CCn1cc(C(=O)O)c(=O)c2cc(F)c(N3CCN(CCOC4=C(c5ccc(Cl)cc5)C(=O)OC4)CC3)cc21` were, in that order, 18.5 µg/mL (≈ 33.3 µM), 19.5 µg/mL (≈ 35.1 µM) and 15.9 µg/mL (≈ 28.6 µM).
The matching figures for `CCn1cc(C(=O)O)c(=O)c2cc(F)c(N3CCN(CCOC4=C(c5ccc(Cl)cc5)C(=O)OC4)CC3)nc21`: 13.2 µg/mL (≈ 23.7 µM), 9.6 µg/mL (≈ 17.2 µM) and 24.9 µg/mL (≈ 44.7 µM).
As to `O=C1OCC(OCCN2CCN(c3cc4c(cc3F)c(=O)c(C(=O)O)cn4-c3ccc(F)cc3)CC2)=C1c1ccc(Cl)cc1`, the MIC50 in the assay on Bacillus subtilis stood at 0.51 µg/mL (≈ 0.82 µM); with Escherichia coli, 1.7 µg/mL (≈ 2.73 µM); against Staphylococcus aureus, 7.8 µg/mL (≈ 12.5 µM).
Consider `O=C1OCC(OCCN2CCN(c3cc4c(cc3F)c(=O)c(C(=O)O)cn4C3CC3)CC2)=C1c1ccc(Cl)cc1`, for which the MIC50 in the assay with Bacillus subtilis was determined as 0.16 µg/mL (≈ 0.282 µM); against Escherichia coli, 1.3 µg/mL (≈ 2.29 µM); against Staphylococcus aureus it was 0.49 µg/mL (≈ 0.863 µM).
For `O=C1OCC(OCCN2CCN(c3cc4c(cc3F)c(=O)c(C(=O)O)cn4-c3ccc(F)cc3)CC2)=C1c1cccc(Br)c1`, the MIC50 is 0.43 µg/mL (≈ 0.645 µM) in the assay on Bacillus subtilis, 4.4 µg/mL (≈ 6.6 µM) in the assay with Escherichia coli and 0.39 µg/mL (≈ 0.585 µM) in the assay on Staphylococcus aureus.
Take `CCn1cc(C(=O)O)c(=O)c2cc(F)c(N3CCN(CCOC4=C(c5cccc(Br)c5)C(=O)OC4)CC3)nc21`: the values for the MIC50 against Bacillus subtilis, in the assay with Escherichia coli and with Staphylococcus aureus were 4.7 µg/mL (≈ 7.81 µM), 12.2 µg/mL (≈ 20.3 µM) and 13.1 µg/mL (≈ 21.8 µM), respectively.
The like results for `CCn1cc(C(=O)O)c(=O)c2cc(F)c(N3CCN(CCOC4=C(c5ccc(Br)cc5)C(=O)OC4)CC3)cc21` were, in that order, greater than 25 µg/mL, 13.5 µg/mL (≈ 22.5 µM) and 21.6 µg/mL (≈ 36 µM).
Take `O=C1OCC(OCCN2CCN(c3cc4c(cc3F)c(=O)c(C(=O)O)cn4-c3ccc(F)cc3)CC2)=C1c1ccc(Br)cc1`: the MIC50 with Bacillus subtilis was 2.9 µg/mL (≈ 4.35 µM); against Escherichia coli, 4.2 µg/mL (≈ 6.3 µM); with Staphylococcus aureus it was 11.1 µg/mL (≈ 16.7 µM).
The like results for `O=C1OCC(OCCN2CCN(c3cc4c(cc3F)c(=O)c(C(=O)O)cn4C3CC3)CC2)=C1c1ccc(Br)cc1` were, in that order, 2.6 µg/mL (≈ 4.25 µM), 3.8 µg/mL (≈ 6.2 µM) and 8.5 µg/mL (≈ 13.9 µM).
The matching figures for `Cc1ccc(C2=C(OCCN3CCN(c4cc5c(cc4F)c(=O)c(C(=O)O)cn5-c4ccc(F)cc4)CC3)COC2=O)cc1`: 0.82 µg/mL (≈ 1.36 µM), 2 µg/mL (≈ 3.32 µM) and 0.45 µg/mL (≈ 0.748 µM).
The matching figures for `Cc1ccc(C2=C(OCCN3CCN(c4cc5c(cc4F)c(=O)c(C(=O)O)cn5C4CC4)CC3)COC2=O)cc1`: 0.39 µg/mL (≈ 0.712 µM), 1.9 µg/mL (≈ 3.47 µM) and 0.53 µg/mL (≈ 0.968 µM).
Take `COc1ccc(C2=C(OCCN3CCN(c4cc5c(cc4F)c(=O)c(C(=O)O)cn5C4CC4)CC3)COC2=O)cc1`: the MIC50 against Bacillus subtilis was found to be 2.6 µg/mL (≈ 4.61 µM); with Escherichia coli it was 23.5 µg/mL (≈ 41.7 µM); against Staphylococcus aureus it was 6.5 µg/mL (≈ 11.5 µM).
The matching figures for `O=C1OCC(OCCN2CCN(c3cc4c(cc3F)c(=O)c(C(=O)O)cn4-c3ccc(F)cc3)CC2)=C1c1ccccc1OCc1ccccc1`: 0.58 µg/mL (≈ 0.836 µM), 2.8 µg/mL (≈ 4.04 µM) and 2.1 µg/mL (≈ 3.03 µM).
The like results for `O=C(O)c1cn(C2CC2)c2cc(N3CCNCC3)c(F)cc2c1=O` [CIPROFLOXACIN] were, in that order, 2.7 µg/mL (≈ 8.15 µM), 5.65 µg/mL (≈ 17.1 µM) and 6.82 µg/mL (≈ 20.6 µM).

The term IC50 denotes the midpoint of a concentration-inhibition curve. Broadly, the MIC50 is an inhibitory concentration at the 50% level, which refers to growth in some studies and to a panel of isolates in others. A higher MIC50 goes with weaker potency.
